Most compounds without a hit are left out; they make up all but 10% or so of the library.
WT yeast gro inh = growth inhibition of WT yeast, mitochondrial fusion screen | mitochondrial fusion phenotypic screen, WT strain | actives 2.1% (n = 190,000) | inhibition, % at 10 µM | AID 1362; in the data active means inhibition above about 58%; tested in S. cerevisiae
PMI act = increases human mannose-6-phosphate isomerase activity | purified human PMI, coupled resazurin fluorescence, 20 min; active compounds read high; 1 = vehicle control, 0 substrate-free wells | activation factor at 20 µM | actives 0.005% (n = 190,000);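 active means activation factor of 2 or more at 20 µM, relative to plate controls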
Target sequence (P34949 whole entry, looked up): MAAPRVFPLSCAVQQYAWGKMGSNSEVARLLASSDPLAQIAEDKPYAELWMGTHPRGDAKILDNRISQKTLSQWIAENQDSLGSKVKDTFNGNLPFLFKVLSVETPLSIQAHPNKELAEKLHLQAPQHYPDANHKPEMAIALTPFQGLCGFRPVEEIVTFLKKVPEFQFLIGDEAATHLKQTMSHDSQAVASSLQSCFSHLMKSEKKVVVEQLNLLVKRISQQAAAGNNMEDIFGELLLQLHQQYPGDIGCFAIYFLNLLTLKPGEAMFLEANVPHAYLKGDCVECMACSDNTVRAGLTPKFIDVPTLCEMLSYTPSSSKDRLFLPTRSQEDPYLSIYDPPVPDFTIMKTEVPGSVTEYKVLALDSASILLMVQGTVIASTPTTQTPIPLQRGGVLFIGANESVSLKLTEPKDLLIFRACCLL
Diaphorase act = counter-screen for diaphorase-based assays: diaphorase activators and chemical reducers; Diaphorase/resazurin coupled assay, resorufin fluorescence, 16 min; active compounds read high; 1 = vehicle wells, 0 = NADH-free wells; activation factor at 20 µM; actives 0.005% (n = 190,000);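 active means diaphorase activity raised at least twofold by the compound at 20 µM; inactive means activation factor below 2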
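Material: purified diaphorase enzyme from Clostridium kluyveri / Medium: HEPES pH 7.4 buffer with MgCl2 and Tween 20 / Schedule: enzyme reaction of 16 min at room temperature / Measured by: resorufin fluorescence, excitation 544 nm, emission 590 nm / Evaluation: rise in resorufin formation, marking diaphorase activation or chemical reduction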
Lmaj promast = reduces viability of Leishmania major promastigotes | actives 9% (n = 200,000) | AID 1063 | resazurin fluorescence viability | inhibition, % at 10 µM; in the data active means inhibition above about 50%;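 further: promastigotes grown with compound for 44 hours at 28 °C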
PMI act satM6P = PMI (human) activation, high substrate. P34949. coupled PMI enzyme assay, resazurin fluorescence, 20 min; active compounds read high; 1 = untreated enzyme, 0 = substrate-free blank. activation factor at 20 µM. actives 0.34% (n = 190,000);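 active means activation factor of 2 or more at 20 µM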
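Test system: human phosphomannose isomerase with PGI, G6PDH, diaphorase coupling enzymes; amount: 15 ng/mL PMI; incubation: enzyme reaction with compound 20 min at room temperature; technique: resorufin fluorescence (Ex 544/Em 590 nm) from resazurin via diaphorase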
Of the large screens only hits and unclear results are named; the others gave an inactive call.

CCSc1nnc(CNC(=O)C23CC4CC(CC(C4)C2)C3)n1C1CCCCC1	none
Cc1ccccc1-c1cc(C(=O)Nc2nc3c(s2)CCCC3)c2ccccc2n1	Lmaj promast 65.4
CCOC(=O)Cc1csc(NC(=O)CC(C)(C)C)n1	none
C=C(C)COc1ccc(-c2n[nH]c(C)c2Oc2ccccc2OC)c(O)c1	Lmaj promast 75.8
CN1CCN(c2ccc(Cl)cc2NS(=O)(=O)c2ccccc2Cl)CC1	Lmaj promast 99.5 (no result: WT yeast gro inh)
CCOc1cc(/C=N/NC(=O)c2ccncc2)cc(Cl)c1OS(C)(=O)=O	none
O=C1c2ccccc2-n2c1nc1ccccc1c2=O	WT yeast gro inh 66.0, Lmaj promast 99.8
Cc1cc(C)c(S(=O)(=O)Nc2ccc(O)cc2)c(C)c1	none
Cc1cc(-c2csc(NC(=O)c3cc4ccccc4o3)n2)c(C)n1C	none
COCCNS(=O)(=O)c1cc(OC)ccc1OC	none
O=C(N=Nc1c(O)[nH]c2ccccc12)c1cccc(S(=O)(=O)Nc2ccccc2Cl)c1	none
O=C(c1ccc(Cl)c([N+](=O)[O-])c1)N1CCN(Cc2ccc3c(c2)OCO3)CC1	Lmaj promast 82
COc1ccc(CSCC(=O)N/N=C/c2ccc(OCC(=O)N3CCCCC3)cc2)cc1	none
CC(C)(C)NC(=O)CN1CCN(C(=O)CCl)CC1	none
COc1cccc(N/C(C)=C/C(=O)c2ccc(Br)cc2)c1	WT yeast gro inh 65
COc1ccc(C(C)(C)C)cc1NC(=O)c1ccc2c(c1)SC1=NS(=O)(=O)CCN12	none
COc1ccc(C)cc1NC(=O)C(=O)NNC(=O)COc1ccc(Cl)cc1	none
c1ccc(C(c2ccccc2)c2noc(CN3CCN(C4CCCC4)CC3)n2)cc1	Lmaj promast 84.1
COc1cc2nc(C3CCC3)nc(N3CCN(c4ccccc4OC)CC3)c2cc1OC	WT yeast gro inh 83, Lmaj promast 58
CCOC(=O)N1CCN(C(=O)c2cn(CC)c3cc(N4CCN(C)CC4)c(F)cc3c2=O)CC1	none
CN1CCCN(C(=O)c2cc(-c3ccc(Cl)c(Cl)c3Cl)nc3ccccc23)CC1	Lmaj promast 55.2
CC(NS(=O)(=O)c1ccc(Br)cc1)C(c1cccs1)N1CCOCC1 (centres undefined)	none
Cc1ccc([N+](=O)[O-])c(OCCN2CCNCC2)c1	none
COc1ccc(Cl)cc1NC(=O)C(C)N1CCN(C/C=C/c2ccccc2)CC1 (centres undefined)	Lmaj promast 62.0
CS(=O)(=O)N1N=C(c2cccs2)CC1c1ccccc1F (centres undefined)	none
CCCCCCCCNC(=O)c1cccnc1SCC(=O)Nc1ccc(OC)cc1OC	Lmaj promast 86
N#C/C(=C\c1cc(Cl)ccc1O)C(=O)NC1CCCCC1	none
CCC1Oc2ccc(C)cc2N(CC(=O)N(Cc2ccncc2)Cc2ccco2)C1=O (centres undefined)	Lmaj promast 80
CCOC(=O)Cc1cc(-c2ccc(O)cc2)nc2ccc3ccccc3c12	none
Fc1ccc(NC(=S)NNc2ncc(C(F)(F)F)cc2Cl)c(F)c1	none
COc1ccc(C2(CNC(=O)c3ccc(OC)c([N+](=O)[O-])c3)CCCCC2)cc1OC	Lmaj promast 86.7
S=C(Nc1ccc(Cl)cc1)N1CCN(C2CCCCC2)CC1	Lmaj promast 81
CN1CCN(C(c2cccnc2)c2ccc3cccnc3c2O)CC1 (centres undefined)	none
O=C(NC1CC2CCCC(C1)N2Cc1ccccc1)C1CCCCC1 (centres undefined)	Lmaj promast 84
CC(C)OC(=O)c1cc2c(ccn2C)n1CC(=O)N(Cc1ccccc1)c1ccc(F)cc1	Lmaj promast 99.0
O=C(c1ccc(S(=O)(=O)N2CCCC2)cc1)N1CCN(Cc2ccc3c(c2)OCO3)CC1	Lmaj promast 94
COc1cccc(-c2nc(-c3ccc(NC(=O)c4cccs4)cc3)no2)c1	WT yeast gro inh 58
C=CCC(C)(NCc1ccccc1)c1ccc(C)cc1 (centres undefined)	Lmaj promast 69
COc1ccc(-c2nnn(CC(=O)N(CC(=O)NCCC(C)C)c3ccccc3)n2)cc1OC	Lmaj promast 73.5
Cc1ccc(S(=O)(=O)C2C(=O)N(C)C3(C)CC2c2ccccc2O3)cc1C (centres undefined)	none
COc1cc(/C=C/C(=O)OCC(=O)N2CC3(C)CC2CC(C)(C)C3)ccc1O (centres undefined)	none
Cc1ccc(S(=O)(=O)c2c(C)nn(C(C)(C)C)c2OC(=O)CC(C)C)cc1	WT yeast gro inh 69.5
FC(F)Sc1ccc(-n2c(-c3ccc(Cl)cc3)c[n+]3c2CCC3)cc1	none
O=C(O)c1cc(-c2ccc(O)cc2)on1	none
CCC(C)(C)NC(=O)C(c1ccc(C)cc1)N(Cc1cccs1)C(=O)c1ccc2c(c1)OCCO2 (centres undefined)	WT yeast gro inh 73.7
O=C(NC1CCCCC1)C(c1ccc(F)cc1)N(CCc1ccccc1)C(=O)CN1C(=O)c2ccccc2S1(=O)=O (centres undefined)	Lmaj promast 50
COc1ccc(CCNC(=O)CSc2ccccc2)cc1OC	none
COc1ccccc1OCC(=O)N/N=C/C=C/c1ccc([N+](=O)[O-])o1	Lmaj promast 100
Cc1nc2ccc(NC(=O)c3cc(S(=O)(=O)N(C)c4ccccc4)ccc3Cl)cc2s1	none
COc1ccc(C(=O)c2c(C(F)(F)F)oc3c2C(=O)c2ccccc2C3=O)cc1	WT yeast gro inh 92.3, Lmaj promast 99.8, PMI act satM6P 2
COc1ccc(-c2[nH]ncc2CN(CCO)Cc2cccs2)c(F)c1	none
Cc1ccc(C(=O)/C=C/c2ccccc2)o1	Lmaj promast 82.6
Cn1c(O)c(/C=N/Nc2ccccc2)c(=O)n(C)c1=O	WT yeast gro inh 67, Lmaj promast 86, PMI act satM6P 2.6
O=C(NCCCN1CCOCC1)c1ccc(Sc2ccccc2Cl)c([N+](=O)[O-])c1	Lmaj promast 94
COc1ccc(-n2c(-c3ccccc3)cc3c2CCCC3=O)cc1	Lmaj promast 80
C(/CCc1ccccc1)=N\n1cnnc1	none
CSc1ncccc1C(=O)Nc1nnc(C2CC2)s1	none
Cc1nc(NCCCN2CCOCC2)c2oc3ccccc3c2n1	Lmaj promast 97
CCN1CCN(CCCOc2ccc(Cl)cc2Br)CC1	Lmaj promast 96
Cc1cc(N2CCOCC2)n2nc(C)c(-c3ccccc3)c2n1	none
CCN1CCN(CCNC(=O)c2ccc(/C=C3/Sc4ccccc4N(Cc4cccc(Cl)c4)C3=O)cc2)CC1	WT yeast gro inh 98.1, Lmaj promast 100.5
CCOC(=O)c1cc2c(ccn2C)n1CC(=O)N(Cc1ccccc1)c1ccccc1	Lmaj promast 97.5
CCOC(=O)c1cc2c(ccn2C)n1CC(=O)N(Cc1ccccc1)c1ccc(F)cc1	Lmaj promast 97.8
